# Assay results from ChEMBL document CHEMBL4823293, “Fragment-based lead discovery to identify novel inhibitors that target the ATP binding site of pyruvate dehydrogenase kinases” (Bioorg Med Chem, 2021).
# Key:
# [1] = target: T1, [Pyruvate dehydrogenase (acetyl-transferring)] kinase isozyme 4, mitochondrial (Homo sapiens, UniProt Q16654); assay: Inhibition of human PDHK4 co-complexed with porcine PDH using sodium pyruvate, coenzymeA and NAD as substrate preincubated with enzyme complex for 45 mins followed by ATP addition and then later incubated with substrate for 90 mins by absorption spectrophotometric assay
# Target sequence in this assay (Q16654 whole entry): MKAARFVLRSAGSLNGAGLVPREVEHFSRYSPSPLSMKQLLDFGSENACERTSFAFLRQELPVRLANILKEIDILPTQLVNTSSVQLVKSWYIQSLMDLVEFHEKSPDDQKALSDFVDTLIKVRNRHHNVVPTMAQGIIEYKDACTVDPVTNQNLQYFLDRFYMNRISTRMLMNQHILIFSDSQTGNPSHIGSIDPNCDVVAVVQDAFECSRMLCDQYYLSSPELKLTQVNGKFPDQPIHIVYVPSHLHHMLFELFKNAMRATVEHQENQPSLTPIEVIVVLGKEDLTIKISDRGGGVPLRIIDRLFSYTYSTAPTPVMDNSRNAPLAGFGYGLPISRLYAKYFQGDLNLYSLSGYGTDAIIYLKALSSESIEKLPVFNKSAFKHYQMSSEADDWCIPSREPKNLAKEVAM
# [2] = target: T2, [Pyruvate dehydrogenase (acetyl-transferring)] kinase isozyme 2, mitochondrial (Homo sapiens, UniProt Q15119); assay: Inhibition of human PDHK2 co-complexed with porcine PDH using sodium pyruvate, coenzymeA and NAD as substrate preincubated with enzyme complex for 45 mins followed by ATP addition and then later incubated with substrate for 90 mins by absorption spectrophotometric assay
# [3] = target: T3, Branched-chain alpha-ketoacid dehydrogenase kinase (Homo sapiens, UniProt O14874); assay: Inhibition of human recombinant BCKDK incubated for 60 mins by ADP-Glo kinase assay
# [4] = target: T1, [Pyruvate dehydrogenase (acetyl-transferring)] kinase isozyme 4, mitochondrial; assay: Inhibition of human PDHK4 assessed as reduction in acetyl-coenzymeA formation at IC50 by RapidFire mass spectrometry relative to control
# Outline: (§1)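 PDHK reaction read through downstream PDH product. Reaction mix diluted 25-fold in 0.1% formic acid. Acetyl-CoA captured on graphitic carbon SPE (5 mM ammonium acetate pH 10.0), eluted with buffer/acetonitrile/acetone 50:25:25. […] MRM at 808/79 and 808/408; peak AUC quantified, ATP signal confirming each injection.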
# Target sequence in this assay (Q16654 whole entry, looked up): as the sequence (Q16654 whole entry) above
# [5] = target: T1, [Pyruvate dehydrogenase (acetyl-transferring)] kinase isozyme 4, mitochondrial; assay: Inhibition of human PDHK4 assessed as reduction in acetyl-coenzymeA formation by RapidFire mass spectrometry; outline: as §1
# Target sequence in this assay (Q16654 whole entry): as above
# [6] = target: T2, [Pyruvate dehydrogenase (acetyl-transferring)] kinase isozyme 2, mitochondrial; assay: Inhibition of human PDHK2 assessed as reduction in acetyl-coenzymeA formation by RapidFire mass spectrometry; outline: as §1
# [7] = target: Microtubule-associated serine/threonine-protein kinase 1 (Homo sapiens) (UniProt Q9Y2H9); assay: Inhibition of human partial length wild type MAST1 (S346 to V730 residues) expressed in mammalian expression system at 10 uM by KINOMEscan analysis
# Microtubule-associated serine/threonine-protein kinase 1 (Homo sapiens), sequence (Q9Y2H9 whole entry, looked up, the tested form may be a part): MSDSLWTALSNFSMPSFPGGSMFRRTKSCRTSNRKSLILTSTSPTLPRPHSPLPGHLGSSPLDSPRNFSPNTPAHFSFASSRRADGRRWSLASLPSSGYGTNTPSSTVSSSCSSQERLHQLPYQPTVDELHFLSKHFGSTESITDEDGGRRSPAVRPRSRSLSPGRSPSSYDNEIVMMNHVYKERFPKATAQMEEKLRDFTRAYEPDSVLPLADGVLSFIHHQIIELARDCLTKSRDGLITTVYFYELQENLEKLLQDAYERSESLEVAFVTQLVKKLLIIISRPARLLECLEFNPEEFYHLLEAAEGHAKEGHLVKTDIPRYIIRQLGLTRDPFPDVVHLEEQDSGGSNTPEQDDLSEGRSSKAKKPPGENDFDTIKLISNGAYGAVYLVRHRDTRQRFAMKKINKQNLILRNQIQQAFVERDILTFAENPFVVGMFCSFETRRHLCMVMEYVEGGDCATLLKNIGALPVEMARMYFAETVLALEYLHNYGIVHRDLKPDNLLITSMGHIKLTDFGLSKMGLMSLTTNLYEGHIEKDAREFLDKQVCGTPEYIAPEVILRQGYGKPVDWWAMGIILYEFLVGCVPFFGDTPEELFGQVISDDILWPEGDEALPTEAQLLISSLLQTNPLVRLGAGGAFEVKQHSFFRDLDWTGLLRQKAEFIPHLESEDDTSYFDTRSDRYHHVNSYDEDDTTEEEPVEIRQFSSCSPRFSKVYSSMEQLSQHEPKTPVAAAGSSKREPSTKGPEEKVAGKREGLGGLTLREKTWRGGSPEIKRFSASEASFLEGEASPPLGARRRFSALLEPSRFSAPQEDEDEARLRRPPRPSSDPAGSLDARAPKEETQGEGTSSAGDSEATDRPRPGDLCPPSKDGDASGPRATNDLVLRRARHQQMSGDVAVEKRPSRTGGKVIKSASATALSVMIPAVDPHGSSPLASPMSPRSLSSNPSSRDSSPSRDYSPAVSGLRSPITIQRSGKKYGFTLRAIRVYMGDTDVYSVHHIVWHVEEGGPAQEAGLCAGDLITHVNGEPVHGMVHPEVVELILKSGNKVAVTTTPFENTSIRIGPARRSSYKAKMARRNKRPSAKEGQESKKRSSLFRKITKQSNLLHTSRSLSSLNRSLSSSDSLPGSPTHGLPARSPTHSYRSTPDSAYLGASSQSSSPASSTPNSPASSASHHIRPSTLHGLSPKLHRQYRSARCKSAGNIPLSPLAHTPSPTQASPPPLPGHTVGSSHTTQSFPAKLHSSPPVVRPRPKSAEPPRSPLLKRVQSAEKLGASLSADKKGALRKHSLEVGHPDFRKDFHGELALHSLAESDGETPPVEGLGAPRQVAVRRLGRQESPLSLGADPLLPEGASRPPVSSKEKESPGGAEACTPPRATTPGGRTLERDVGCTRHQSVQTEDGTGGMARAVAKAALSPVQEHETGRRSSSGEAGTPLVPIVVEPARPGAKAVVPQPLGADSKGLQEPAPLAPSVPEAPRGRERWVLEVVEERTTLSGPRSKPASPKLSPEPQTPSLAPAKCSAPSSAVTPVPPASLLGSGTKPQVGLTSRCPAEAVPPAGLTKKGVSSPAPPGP
# Outline: (§2)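 Competition-binding KINOMEscan service panel of 59 kinases; percent inhibition at 10 µM.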
# [8] = target: T3, Branched-chain alpha-ketoacid dehydrogenase kinase; assay: Inhibition of human recombinant BCKDK at 500 uM incubated for 60 mins by ADP-Glo kinase assay
# Outline: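 Human recombinant BCKDK with inhibitor and 0.2 µM ATP, 60 min at 37 °C. ADP-Glo reagent 40 min at room temperature to stop and deplete ATP, then detection reagent 40 min to convert ADP to ATP; luminescence read.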
# [9] = target: Heat shock protein HSP90 (Homo sapiens) (UniProt P07900+P08238); assay: Inhibition of HSP90 (unknown origin) at 30 uM using labelled geldanamycin by fluorescence polarization assay; assay type: protein assay
# Outline: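 Competitive fluorescence polarization with labelled geldanamycin probe, run as a commercial HSP90 assay kit; read as percent inhibition at a single concentration.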
# [10] = target: [Pyruvate dehydrogenase (acetyl-transferring)] kinase isozyme 3, mitochondrial (Homo sapiens, UniProt Q15120); assay: Inhibition of human PDHK3 co-complexed with porcine PDH using sodium pyruvate, coenzymeA and NAD as substrate preincubated with enzyme complex for 45 mins followed by ATP addition and then later incubated with substrate for 90 mins by absorption spectrophotometric assay
# [Pyruvate dehydrogenase (acetyl-transferring)] kinase isozyme 3, mitochondrial, sequence (Q15120 whole entry): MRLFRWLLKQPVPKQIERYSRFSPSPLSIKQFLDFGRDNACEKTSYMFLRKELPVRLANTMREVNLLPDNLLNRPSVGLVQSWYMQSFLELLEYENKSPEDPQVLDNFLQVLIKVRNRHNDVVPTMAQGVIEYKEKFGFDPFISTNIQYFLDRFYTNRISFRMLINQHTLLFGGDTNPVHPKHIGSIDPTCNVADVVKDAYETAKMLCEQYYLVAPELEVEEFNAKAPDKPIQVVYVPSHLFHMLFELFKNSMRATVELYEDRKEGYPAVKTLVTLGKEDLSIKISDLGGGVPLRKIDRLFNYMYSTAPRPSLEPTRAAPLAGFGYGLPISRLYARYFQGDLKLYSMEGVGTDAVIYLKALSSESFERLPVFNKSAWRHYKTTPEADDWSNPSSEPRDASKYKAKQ
# Outline: (§3)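 Recombinant human PDHK mixed with porcine PDH complex, held overnight at 4 °C to form PDH/PDHK complex. Inhibitor plus 0.3 or 10 µM ATP, 45 min at room temperature. Then 5.0 mM CoA, 5.0 mM pyruvate, 12 mM NAD added, 90 min at room temperature. NADH A340 taken before and after; IC50 from Hill-type curve fit against 0% and 100% activity controls.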
# [11] = target: Serine/threonine-protein kinase mTOR (Homo sapiens) (UniProt P42345); assay: Inhibition of human partial length wild type mTOR (L1382 to W2549 residues) expressed in mammalian expression system at 10 uM by KINOMEscan analysis; outline: as §2
# [12] = target: [Pyruvate dehydrogenase (acetyl-transferring)] kinase isozyme 1, mitochondrial (Homo sapiens, UniProt Q15118); assay: Inhibition of human PDHK1 co-complexed with porcine PDH using sodium pyruvate, coenzymeA and NAD as substrate preincubated with enzyme complex for 45 mins followed by ATP addition and then later incubated with substrate for 90 mins by absorption spectrophotometric assay; outline: as §3
# [Pyruvate dehydrogenase (acetyl-transferring)] kinase isozyme 1, mitochondrial, sequence (Q15118 whole entry): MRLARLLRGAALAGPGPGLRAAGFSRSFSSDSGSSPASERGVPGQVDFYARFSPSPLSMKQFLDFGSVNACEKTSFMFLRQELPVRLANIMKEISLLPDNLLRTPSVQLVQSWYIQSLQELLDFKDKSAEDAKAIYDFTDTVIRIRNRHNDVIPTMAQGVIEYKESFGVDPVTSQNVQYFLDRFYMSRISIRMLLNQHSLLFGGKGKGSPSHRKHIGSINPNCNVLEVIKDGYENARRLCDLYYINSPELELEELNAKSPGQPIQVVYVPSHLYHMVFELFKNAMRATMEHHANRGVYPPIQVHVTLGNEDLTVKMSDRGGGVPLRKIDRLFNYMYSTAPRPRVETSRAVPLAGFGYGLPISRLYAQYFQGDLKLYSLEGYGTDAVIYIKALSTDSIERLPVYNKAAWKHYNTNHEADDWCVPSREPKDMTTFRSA
SMILES,IC50 [1],IC50 [2],further results
CCCc1[nH]c2nc(C)ncc2c1C#N,> 30 µM,> 30 µM,–
CC1(C)C(=O)Nc2c(N)cccc21,> 300 µM,> 300 µM,–
O=C1Cc2ccccc2N1 [OXINDOLE],–,–,inhibition [4]: 29%; IC50 [5]: > 2000 µM; IC50 [6]: 958 µM
CCc1cccc2c1NC(=O)C2(C)C,> 300 µM,11 µM,–
"COC(=O)c1ccc(O)cc1O [METHYL 2,4-DIHYDROXYBENZOATE]",–,–,IC50 [5]: 345 µM; IC50 [6]: 192 µM
CCCc1[nH]c2nc(C)nc(Cl)c2c1C,> 30 µM,9.9 µM,–
CNC(=O)c1[nH]c2nc(C)nc(Cl)c2c1C,> 100 µM,42.8 µM,–
CCCc1[nH]c2nc(C)ncc2c1C,> 30 µM,14.7 µM,–
CC1(C)C(=O)Nc2ccccc21,> 300 µM,279 µM,IC50 [5]: 890 µM; IC50 [6]: 50.2 µM
CNC(=O)c1[nH]c2nc(C)nc(Cl)c2c1Br,> 30 µM,> 30 µM,–
c1cnc2[nH]c3c(C4CC4)cccc3c2c1,> 300 µM,3.5 µM,–

# More lines, main results first:
IC50 [1],IC50 [2],SMILES,further results
43.6 µM,4.9 µM,CC1(C)C(=O)Nc2c(C3CC3)cccc21,–
5.9 µM,0.71 µM,Cc1cnc2[nH]c3c(C4CC4)cccc3c2n1,IC50 [3]: > 300 µM
12 µM,2 µM,Cc1cnc2[nH]c3c(C4CC4)cccc3c2c1,–
11 µM,1.8 µM,CCCc1[nH]c2nc(C)ncc2c1Cl,–
8 µM,1.5 µM,C/C=C/c1[nH]c2nc(C)nc(Cl)c2c1Cl,–
12.4 µM,2.2 µM,CCCc1[nH]c2nc(C)ncc2c1Br,–
12.8 µM,0.59 µM,CNc1cccc2c1NC(=O)C2(C)C,inhibition [7]: 60%; inhibition [8]: 14%; inhibition [9]: 3.2%; IC50 [10]: 8.4 µM; inhibition [11]: 58%; IC50 [12]: 0.37 µM
